Measured values: PMC6404779 (Nature medicine, 2018)

Assays:
[1] = test system: RAF-null MEFs expressing CRAF; assay: ERK signaling in RAF-null MEFs expressing one RAF isoform; assay type: cell-based, Mouse; conditions: 1hr
In short: (§1)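 RAF-less MEFs came from Araflox/lox;Braflox/lox;Craflox/lox;RERT ert/ert MEFs. Doxycycline-inducible wild-type ARAF, BRAF or CRAF was transduced retrovirally without 4-OHT and selected with puromycin/hygromycin. Cells were then infected with Adeno-Cre (MOI 100) and cultured in 1 uM 4-OHT plus 50 ng/ml doxycycline. GFP-positive cells were sorted after 2 weeks. Loss of endogenous RAF and induced expression were confirmed by genomic PCR and Western blot.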

[2] = test system: RAF-null MEFs expressing ARAF; assay: as above; assay type: cell-based, Mouse; conditions: 1hr
In short: as §1

BRAF G466V PDX tumors = assay: Colorectal cancer PDX model; assay type: in vivo, NSG mice; conditions: Cetuximab 50 mg/kg IP twice weekly, vemurafenib 75 mg/kg BID, PLX8394 50 mg/kg BID
[3] = test system: RAF-null MEFs expressing BRAF; assay: ERK signaling in RAF-null MEFs expressing one RAF isoform; assay type: cell-based, Mouse; conditions: 1hr
In short: as §1

[4] = test system: A375 cells with overexpression of BRAF V600E; assay: A375 xenograft with doxycycline-induced BRAF V600E overexpression; assay type: in vivo, nude mice; conditions: vemurafenib 75mg/kg BID, PLX8394 50mg/kg BID
In short: (§2)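 A375 cells carrying a retroviral tet-regulated BRAF V600E or NRAS Q61K construct (kept in 50 ug/ml hygromycin and 0.2 ug/ml puromycin). 5 million cells were injected s.c. into nude mice fed doxycycline food. At 100 mm3, mice stayed on doxycycline food and received vehicle, reference RAF inhibitor 75 mg/kg BID or test compound 50 mg/kg BID. Tumour size was tracked (n=5; mean±s.d.; two-tailed unpaired t-test).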

[5] = test system: A375 cells with NRAS Q61K expression; assay: A375 xenograft with doxycycline-induced NRAS Q61K; assay type: in vivo, nude mice; conditions: vemurafenib 75mg/kg BID, PLX8394 50mg/kg BID
In short: as §2

[6] = test system: BRAF K601E CRC PDX tumors; assay: Colorectal cancer PDX model; assay type: in vivo, NSG mice; conditions: vemurafenib 75mg/kg BID, PLX8394 50mg/kg BID

Q: How did the “effect on ERK signaling, cells expressing only CRAF” value [1] turn out when CCCS(=O)(=O)Nc1ccc(F)c(C(=O)c2c[nH]c3ncc(-c4ccc(Cl)cc4)cc23)c1F [vemurafenib, reference compound] was run?
A: activated ERK signaling

Q: What about the “effect on ERK signaling, cells expressing only ARAF” value [2] of the same compound?
A: activated ERK signaling

Q: And the “response of ERK signaling and tumor growth” value (BRAF G466V PDX tumors)?
A: insensitive

Q: And the “effect on ERK signaling, cells expressing only BRAF” value [3]?
A: activated ERK signaling

Q: And the “response of ERK signaling and tumor growth, BRAF V600E amplified” value [4]?
A: resistance

Q: And the “response of ERK signaling and tumor growth, mutant NRAS” value [5]?
A: resistance

Q: What about the “tumor growth response, single RAF inhibitor” value [6] of the same compound?
A: insensitive
